# Active and inactive are the calls of the source. No cut-off for these calls is given here. Starred links: 1 amine or outer side, 2 acyl side, 3 side chain; linkers in the order of their positions; H or OH if unused. Positions of bridges follow the written chain, without caps; N, C: chain ends. Non-standard residues stand in square brackets, D forms with d. Residues, ends and D or L forms follow the SMILES beside them. Groups on a side chain read outwards from the residue. *: point of attachment. Orn(4R-OH,5R-OH) = O=C([C@H](C[C@@H](O)[C@@H](O)N[*:3])N[*:1])[*:2]; hTyr(3S-OH,4S-OH) = N[C@H](C(=O)O)[C@H](O)[C@@H](O)c1ccc(O)cc1; Pro(3S-OH,4S-Me) = C[C@H]1CN[C@H](C(=O)O)[C@H]1O; Palmitoyl = CCCCCCCCCCCCCCCC(=O)*; Hyp = O=C(O)[C@@H]1C[C@@H](O)CN1; Cbz = O=C(OCc1ccccc1)*
# What was measured:
# Candida albicans [1] = test: Antifungal activity against Candida albicans ATCC 90028 after 24 to 48 hrs by serial broth microdilution susceptibility test; type: functional
# Summary of the method: (§1)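 MIC determined by serial microdilution in microplates. Candida inocula were prepared in L-glutamine-deficient RPMI-1640 medium.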
# [2] = (§2) Inhibition of beta (1,3) glucan synthase in Candida albicans cell membrane using UDP-Glc as substrate assessed as aniline blue-glucan complex formation by microtiter-based fluorescence method
# Summary of the method: (§3)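 β(1,3)-glucan synthase in the membrane fraction of C. albicans was assayed by a microtiter-based fluorescence method across a concentration range. Values are means of three independent experiments (SD); IC50 was determined.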
# Acinetobacter baumannii = test: Antibacterial activity against Acinetobacter baumannii ATCC 19606 after 18 to 24 hrs by serial broth microdilution susceptibility test; type: functional; conditions: ATCC 19606 = CIP 70.34 = JCM 6841; summary of the method: as §1
# Staphylococcus aureus [3] = test: Antibacterial activity against Staphylococcus aureus ATCC 25923 after 18 to 24 hrs by serial broth microdilution susceptibility test; type: functional; summary of the method: as §1
# Escherichia coli [4] = test: Antibacterial activity against Escherichia coli ATCC 25922 after 18 to 24 hrs by serial broth microdilution susceptibility test; type: functional; summary of the method: as §1
# [5] = system: Bordetella bronchiseptica; test: Antibacterial activity against Bordetella bronchiseptica ATCC 4617 after 18 to 24 hrs by serial broth microdilution susceptibility test; type: functional; summary of the method: as §1
# Candida albicans [6] = test: Antifungal activity against Candida albicans ATCC 10231 assessed as morphological changes at < 60 uM after 6 hrs by calcofluor white and aniline blue staining-based fluorescence microscopy; type: functional, organism-based
# Summary of the method: (§4)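 C. albicans ATCC 10231 yeast cells were incubated with compound for 6 h, at up to 2×MIC. Chitin was stained with Calcofluor White and glucan with Aniline Blue, then cells were examined by fluorescence microscopy against untreated controls.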
# Pseudomonas aeruginosa = test: Antibacterial activity against Pseudomonas aeruginosa ATCC 27853 after 18 to 24 hrs by serial broth microdilution susceptibility test; type: functional; summary of the method: as §1
# Candida albicans [7] = test: as §2; summary of the method: as §3
# [8] = Toxicity in human erythrocytes assessed as hemolysis at 100 uM after 30 mins by spectrophotometry; type: cell-based, Erythrocyte; conditions: read-out: Activity
# Summary of the method: (§5)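 Human erythrocytes suspended in PBS were exposed to lipopeptides at 0.001–0.4 mmol/l and hemolysis was measured.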
# [9] = Toxicity in human erythrocytes assessed as hemolysis at 300 uM after 30 mins by spectrophotometry; type: cell-based, Erythrocyte; conditions: read-out: Activity; summary of the method: as §5
# Candida albicans [10] = test: Inhibition of beta (1,3) glucan synthase in Candida albicans cell membrane using UDP-Glc as substrate assessed as aniline blue-glucan complex formation at 187 uM by microtiter-based fluorescence method; summary of the method: as §3
# Staphylococcus aureus [11] = test: Antibacterial activity against Staphylococcus aureus ATCC 43300 after 18 to 24 hrs by serial broth microdilution susceptibility test; type: functional; summary of the method: as §1
# Escherichia coli [12] = test: Antibacterial activity against Escherichia coli ATCC BAA-198 after 18 to 24 hrs by serial broth microdilution susceptibility test; type: functional; summary of the method: as §1
# [13] = system: Klebsiella pneumoniae subsp. pneumoniae; test: Antibacterial activity against Klebsiella pneumoniae subsp. pneumoniae ATCC 13882 after 18 to 24 hrs by serial broth microdilution susceptibility test; type: functional; summary of the method: as §1
# Candida parapsilosis = test: Antifungal activity against Candida parapsilosis ATCC 22019 after 24 to 48 hrs by serial broth microdilution susceptibility test; type: functional; conditions: Lodderomyces parapsilosis; summary of the method: as §1
# Candida albicans [14] = test: Antifungal activity against Candida albicans ATCC 10231 assessed as pseudohyphae formation at 120 uM after 6 hrs by calcofluor white and aniline blue staining-based fluorescence microscopy; type: functional, organism-based; summary of the method: as §4
# Pichia kudriavzevii = test: Antifungal activity against Candida krusei ATCC 6258 after 24 to 48 hrs by serial broth microdilution susceptibility test; type: functional; summary of the method: as §1
# Candida albicans [15] = test: Antifungal activity against Candida albicans ATCC 10231 assessed as increase in intracellular potassium release after 30 mins; type: functional, organism-based
# Summary of the method: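 Efflux of K+ from C. albicans cells was monitored continuously with a potassium-selective electrode. Release was expressed relative to a positive control, and EK50 was taken as the concentration releasing 50% of intracellular potassium.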
# Candida albicans [16] = test: Antifungal activity against Candida albicans ATCC 10231 assessed as leakage of intracellular contents at 4 uM after 2 hrs by scanning electron microscopy; type: functional, organism-based
# [17] = Toxicity in human erythrocytes assessed as hemolysis at above MIC after 30 mins by spectrophotometry; type: cell-based; conditions: erythrocyte, 0.5 h; summary of the method: as §5
# Candida albicans [18] = test: Antifungal activity against Candida albicans ATCC 10231 assessed as alteration in cell envelope at 4 uM after 2 hrs by scanning electron microscopy; type: functional, organism-based
# [19] = Toxicity in human erythrocytes suspended in L-glutamine deficient RPMI-1640 assessed as hemolysis after 30 mins by spectrophotometry relative to human erythrocytes suspended in PBS buffer; type: cell-based; conditions: erythrocyte, 0.5 h
# Summary of the method: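 Hemolysis was measured for human erythrocytes resuspended in L-glutamine-deficient RPMI-1640 (the Candida MIC medium) and compared with erythrocytes suspended in PBS.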
# Candida albicans [20] = test: Antifungal activity against Candida albicans ATCC 10231 assessed as massive destruction of cell surface at 64 uM after 2 hrs by scanning electron microscopy; type: functional, organism-based
# [21] = Toxicity in human erythrocytes assessed as hemolysis at 50 uM after 30 mins by spectrophotometry; type: cell-based, Erythrocyte; conditions: read-out: Activity; summary of the method: as §5
MIC (Candida albicans [1]) [µM],MIC (Acinetobacter baumannii) [µM],MIC (Staphylococcus aureus [3]) [µM],MIC (Escherichia coli [4]) [µM],MIC [5] [µM],MIC (Pseudomonas aeruginosa) [µM],MIC (Staphylococcus aureus [11]) [µM],MIC (Escherichia coli [12]) [µM],MIC [13] [µM],MIC (Candida parapsilosis) [µM],MIC (Pichia kudriavzevii) [µM],Compound,IC50 [2] [µM],other results
0.5,,,,,,,,,,,"CCCCCCCCCCCCCCCC(=O)N[C@H]1C[C@@H](O)[C@@H](O)NC(=O)[C@@H]2[C@@H](O)[C@@H](C)CN2C(=O)[C@H]([C@@H](C)O)NC(=O)[C@H]([C@H](O)[C@@H](O)c2ccc(O)cc2)NC(=O)[C@@H]2C[C@@H](O)CN2C(=O)[C@H]([C@@H](C)O)NC1=O [ACULEACIN A] (Palmitoyl-[Orn(4R-OH,5R-OH)]T[Hyp][hTyr(3S-OH,4S-OH)]T[Pro(3S-OH,4S-Me)]; lactam 1-C)",12,
60,60,30,8,7,120,8,8,119,15,15,CCCCCCCCNC(=O)[C@H](Cc1ccccc1)NC(=O)[C@H](CCCCNC(=O)[C@@H](N)CCCCNC(=O)OCc1ccccc1Cl)NC(=O)[C@@H](N)CCCCNC(=O)OCc1ccccc1Cl,,"Activity (Candida albicans [6]): inactive; inhibition (Candida albicans [7]): Dose-dependent effect; hemolysis at 0.5 h, 100 µM [8]: 1%; hemolysis at 0.5 h, 300 µM [9]: 10%; inhibition (Candida albicans [10]): 43%; Activity (Candida albicans [14]): Active; Activity (Candida albicans [15]): Dose-dependent effect; EC50 (Candida albicans [15]; Candida albicans, ATCC 10231, 0.5 h): 17 µM"
8,121,15,30,7,64,8,8,121,8,8,CCCCCCCCCCCCNC(=O)[C@H](Cc1ccccc1)NC(=O)[C@H](CCCCNC(=O)[C@H](CCCCN)NC(=O)OCc1ccccc1)NC(=O)[C@H](CCCCN)NC(=O)OCc1ccccc1.Cl.Cl,50,Activity (Candida albicans [16]): Active; Activity [17]: Toxic; Activity (Candida albicans [18]): Active; Activity [19]: Non-toxic; Activity (Candida albicans [20]): Active
> 128,> 144,> 144,> 144,144,> 144,> 144,> 144,> 144,> 144,> 144,NCCCC[C@H](NC(=O)OCc1ccccc1)C(=O)NCCCC[C@H](NC(=O)[C@H](CCCCN)NC(=O)OCc1ccccc1)C(=O)N[C@@H](Cc1ccccc1)C(N)=O (Cbz-Lys-Lys([Lys-Cbz])-Phe-NH2),,
,,,,,,,,,,,NYSTATIN,,EC50 (Candida albicans [15]): 2.4 µM
8,> 256,32,32,8,64,16,32,> 256,8,8,CCCCCCCCCCCCNC(=O)[C@H](Cc1ccccc1)NC(=O)[C@H](CCCCNC(=O)[C@H](CCCCN)NC(=O)OCc1ccccc1Cl)NC(=O)[C@H](CCCCN)NC(=O)OCc1ccccc1Cl,50,"hemolysis at 0.5 h, 50 µM [21]: 10%; hemolysis at 0.5 h, 100 µM [8]: 13%"
256,> 256,128,> 256,32,> 256,128,> 256,> 256,64,128,CCCCCCCCNC(=O)[C@H](Cc1ccccc1)NC(=O)[C@H](CCCCNC(=O)[C@@H](N)CCCCN)NC(=O)[C@@H](N)CCCCN,,"hemolysis at 0.5 h, 300 µM [9]: 10%"
